According to ChEMBL document CHEMBL4651341, “The discovery of a novel series of compounds with single-dose efficacy against juvenile and adult Schistosoma species” (PLoS Negl Trop Dis, 2021):
Converted amounts (≈) assume the structure as drawn.

Legend:
[1] = Mean plasma concentration at 4h in Swiss albino male mice at […] per compound (administered orally in a mixture of 5 compounds to 3 mice) assessed by LCMS/MS.; assay type: ADME, organism-based; settings: mouse, po
[2] = Mean AUC inf in Swiss albino male mice at 1 mg/kg per compound (administered iv in a mixture of 5 compounds to 3 mice) assessed by LCMS/MS.; assay type: ADME, organism-based; settings: male, Swiss albino, mouse, in vivo
Outline: (§1)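 Male Swiss albino mice (~30 g), 3 per experiment, mostly dosed as mixtures of 5 compounds iv via the lateral tail vein. Vehicle: 10% DMSO/90% 50 mM Na2HPO4 with 0.5% Tween-80. Blood sampled at 5, 15, 30 min and 1, 2, 4, 8, 24 h. Plasma stored at −20 °C and quantified by LC-MS after acetonitrile precipitation.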

[3] = Mean plasma concentration at 24h in Swiss albino male mice at […] per compound (administered orally in a mixture of 5 compounds to 3 mice) assessed by LCMS/MS.; assay type: ADME, organism-based; settings: mouse, po
[4] = Solubility at 25 degC of compound (diluted from DMSO) in PBS at pH 7.4 determined after 24h (1h sonication, 22h shaking, 1h sonication) by LCMS/MS; assay type: physicochemical
[5] = Concentration of drug in plasma at 4h following oral drug adminstration at given dose. Determined by LCMS/MS; assay type: ADME, organism-based; settings: CD1, mouse
Outline: (§2)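 Plasma sampled from the mice of the efficacy experiments, each animal sampled once: one animal per group at 1, 4 and 8 h, two per group at 24 h. Plasma prepared by acetonitrile protein precipitation and analysed by LC-MS against a 10-point calibration line spiked in blank matrix, with QCs at three or more levels.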

[6] = Percentage of parent compound remaining after incubation for 90 minutes with cyropreserved mouse hepatocytes at a concentration of 1uM compound and […], determined by LCMS; assay type: ADME, tissue-based, Hepatocyte; settings: cryopreserved mouse hepatocytes, read-out: Stability
Outline: (§3)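 Compound was incubated at 1 µM final (2 µM working solution mixed 1:1 with hepatocyte suspension) in supplemented KHB pH 7.4. Conditions: 37 °C, 5% CO2, gentle mixing, duplicates. Reaction quenched with ice-cold acetonitrile containing standard; analysed by LC-MS/MS. % remaining = AUC at t / AUC at T0.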

[7] = Concentration of drug in plasma at 24h following oral drug adminstration at given dose. Determined by LCMS/MS; assay type: ADME, organism-based; settings: CD1, mouse; outline: as §2
[8] = Mean observed clearance in Swiss albino male mice at 1 mg/kg per compound (administered iv in a mixture of 5 compounds to 3 mice) assessed by LCMS/MS.; assay type: ADME, organism-based; settings: male, Swiss albino, mouse, in vivo, read-out: Clearance (converted); outline: as §1
[9] = Mean time to peak plasma concentration in Swiss albino male mice at […] per compound (administered orally in a mixture of 5 compounds to 3 mice) assessed by LCMS/MS.; assay type: ADME, organism-based; settings: mouse, po
Schistosoma mansoni [10] = experiment: Percentage of worms remaining following treatment of female CD1 mice infected with S. mansoni worms (21 day old - juvenile or 42 day old - adult) with compound by oral gavage. Worms were recovered by portal perfusion with citrate saline 8-14 days post treatment and counted. Percentages are from a mean of 5 or 6 animals.; assay type: functional, Mus musculus; parameters: concentration or dose not given beside the values
Outline: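 Female CD1 mice were infected subcutaneously with 150 cercariae and treated at day 21 (juvenile) or day 42 (adult). Single oral gavage, or two doses 12 h apart, given in 7% Tween-80/3% ethanol/water (sonicated) or in 1:19 DMSO:corn oil. Controls received vehicle only. Worm recoveries are group means, n = 5–6.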

Schistosoma mansoni [11] = experiment: Concentration required to kill 50% of 42 day old worms 5 days after drug treatment.; assay type: functional, organism-based; settings: Puerto Rican, 120 h
Outline: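 Adult S. mansoni were perfused from CD1 mice 6 weeks post-infection and washed. They were cultured 3 pairs per well in 1 mL DMEM with 2 mM glutamine, penicillin/streptomycin and 10% FCS […] at 37 °C, 5% CO2. Viability of individual worms was scored on day 5 (120 h).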

[12] = Concentration required to kill 50% HepG2 cells as detected by MTT staining; assay type: toxicity, cell-based; settings: homo sapiens, read-out: TC50 (the source's name)
[13] = Mean oral bioavailability in Swiss albino male mice at […] per compound (administered in a mixture of 5 compounds to 3 mice) assessed by LCMS/MS.; further: dose 2.5 mg/kg; assay type: ADME, organism-based; settings: male, Swiss albino, mouse, in vivo, read-out: Bioavailability
[14] = Mean volume of distribution at steady state in Swiss albino male mice at 1 mg/kg per compound (administered iv in a mixture of 5 compounds to 3 mice) assessed by LCMS/MS.; assay type: ADME, organism-based; settings: mouse, in vivo, read-out: Volume
Outline: (§4)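 Male Swiss albino mice (~30 g), 3 per experiment, mostly dosed as mixtures of 5 compounds iv via the lateral tail vein. Vehicle: 10% DMSO/90% 50 mM Na2HPO4 with 0.5% Tween-80. Plasma stored at −20 °C and quantified by LC-MS after acetonitrile precipitation.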

Schistosoma mansoni [15] = experiment: Concentration required to kill 50% of 21 day old worms 5 days after drug treatment.; assay type: functional, organism-based; settings: Puerto Rican, 120 h
Outline: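 Juvenile S. mansoni (Puerto Rican strain) were perfused from CD1 mice 3 weeks post-infection and washed. They were cultured 6–8 per well in 200 µL DMEM with 2 mM glutamine, penicillin/streptomycin and 10% FCS at 37 °C, 5% CO2. Viability of individual worms was scored on day 5 after dosing (120 h).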

[16] = Percentage of parent compound remaining after incubation for 30 minutes with cyropreserved mouse hepatocytes at a concentration of 1uM compound and […], determined by LCMS; assay type: ADME, tissue-based, Hepatocyte; settings: cryopreserved mouse hepatocytes, read-out: Stability; outline: as §3
[17] = Mean half-life in Swiss albino male mice at 1 mg/kg per compound (administered iv in a mixture of 5 compounds to 3 mice) assessed by LCMS/MS.; assay type: ADME, organism-based; settings: mouse, in vivo; outline: as §4
[18] = Plasma protein binding determined at 10uM by LC-MS/MS.; settings: mouse
[19] = Partition coefficient of compound between n-octanol and PBS (pH7.4); assay type: physicochemical; settings: octanol/water, pH 7.4
Outline: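 Shake-flask method using octanol and PBS pH 7.4, each pre-saturated with the other. Compound was shaken 2 h at 850 rpm, 25 °C, then the phases were separated by centrifugation and both layers diluted and analysed by LC-MS/MS. LogD = log(octanol AUC × relative dilution / buffer AUC).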

[20] = Plasma protein binding determined at 10uM by LC-MS/MS.; assay type: ADME, cell-free
Outline: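 Equilibrium dialysis of plasma spiked at 10 µM (0.1% DMSO) against PBS pH 7.4, 6 h at 37 °C, duplicates. Both chambers analysed by LC-MS/MS after acetonitrile precipitation. % free = buffer/plasma area ratio; recovery also calculated.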

[21] = Percentage of parent compound remaining after incubation for 30 minutes with cyropreserved human hepatocytes at a concentration of 1uM compound and 1 million cells/uL, determined by LCMS/MS; assay type: ADME, tissue-based, Hepatocyte; settings: cryopreserved human hepatocytes, read-out: Stability; outline: as §3
Schistosoma haematobium = experiment: Concentration required to kill 50% of 84 day old worms 5 days after drug treatment.; assay type: functional, organism-based; settings: Egyptian, 120 h
[22] = Plasma protein binding determined at 1uM by LC-MS/MS.; assay type: ADME, cell-free; settings: mouse

Compound | concentration at 4 h [1] | AUC(0-inf) [2] | concentration at 24 h [3] | solubility kinetic at 24 h [4] | clearance [8] | Tmax [9] | EC50 (Schistosoma mansoni [11]) | CC50 [12] | bioavailability [13] | Vd [14] | EC50 (Schistosoma mansoni [15]) | remaining at 0.5 h, 1 µM [16] | half-life [17] | Binding [18] | Lipophilicity [19] | also measured
CCc1nc2cnc(-c3ccc(F)c(C(F)(F)F)c3)cn2c1-c1ccc2[nH]ncc2c1F | 676 ng/mL | 2080 ng·h/mL | 21.4 ng/mL | 1.83 µM (≈ 0.811 µg/mL) | 4.02 mL/min/kg | 120 min | 45 nM | 13100 nM | 82.7% | 1.37 L/kg | 87 nM | – | – | – | – | concentration at 4 h [5]: 705 ng/mL; remaining at 1.5 h, 1 µM [6]: 85%; concentration at 24 h [7]: 50.5 ng/mL; Efficacy (Schistosoma mansoni [10]): 89.6%
COc1ccc(-c2c(C(C)C)nc3cnc(-c4ccnc(N(C)C)c4)cn23)cc1O | 1.11 ng/mL | 48.3 ng·h/mL | 0.1 ng/mL | 0.467 µM (≈ 0.188 µg/mL) | 173 mL/min/kg | 15 min | – | – | 6.57% | 2.98 L/kg | < 939 nM | 31.9% | 19.9 min | 98.4537% | 4.33 = | –
COc1ccc(-c2c(C(C)C)nc3cnc(-c4ccc(F)c(C(F)(F)F)c4)cn23)cc1O | 5.08 ng/mL | 143 ng·h/mL | 0.1 ng/mL | 2.5 µM (≈ 1.11 µg/mL) | 58.8 mL/min/kg | 15 min | < 48.8 nM | – | 8.28% | 3.75 L/kg | 177 nM | 54.5% | 96 min | 99.9485% | 5.7 = | –
Oc1cc(F)c(-c2c(C3CC3)nc3cnc(-c4ccc(F)c(C(F)(F)F)c4)cn23)c(F)c1 | 680 ng/mL | 3800 ng·h/mL | 151 ng/mL | – | 2.25 mL/min/kg | 15 min | 44.3 nM | 8900 nM | 69.6% | 1.94 L/kg | 33.7 nM | 83.8% | – | – | 4.34 = | Binding ([20]; human): 100%; Binding ([20]; mouse): 99.975%; remaining at 0.5 h, 1 µM [21]: 42.1%; concentration at 4 h [5]: 1040 ng/mL; remaining at 1.5 h, 1 µM [6]: 53%; concentration at 24 h [7]: 460 ng/mL; Efficacy (Schistosoma mansoni [10]): 75%
COc1ccc(-c2c(C)nc3ccc(-c4cccc(C(F)(F)F)c4)cn23)cc1O | 0.1 ng/mL | 53.1 ng·h/mL | 0.1 ng/mL | 1.95 µM (≈ 0.777 µg/mL) | 158 mL/min/kg | 15 min | – | – | 1.48% | 3.65 L/kg | < 684 nM | 43% | – | 99.8676% | 4.92 = | –
COc1ccc(-c2c(C3CC3)nc3cnc(-c4cccc(C(F)(F)F)c4)cn23)cc1O | 1.88 ng/mL | 77.9 ng·h/mL | 0.1 ng/mL | 1.2 µM (≈ 0.51 µg/mL) | 108 mL/min/kg | 15 min | 71.5 nM | – | 3.64% | 4.58 L/kg | 62.5 nM | 41.3% | 62.4 min | 99.9319% | 4.62 = | –
Cc1nc2cnc(-c3ccc(F)c(C(F)(F)F)c3)cn2c1-c1c(F)cc(O)cc1F | 289 ng/mL | 844 ng·h/mL | 9.8 ng/mL | 1.11 µM (≈ 0.47 µg/mL) | 10.2 mL/min/kg | 15 min | 118 nM | 7560 nM | 88.5% | 2.91 L/kg | 124 nM | 53.6% | 216 min | – | 5.37 = | Binding ([20]; human): 99.9645%; Binding ([20]; mouse): 99.865%; remaining at 0.5 h, 1 µM [21]: 34.3%; EC50 (Schistosoma haematobium): 41.5 nM; Binding [22]: 99.8779%
